Here are results for 19 compounds from ChEMBL document CHEMBL3259555, “Aromatic diacylhydrazine derivatives as a new class of polo-like kinase 1 (PLK1) inhibitors” (Eur J Med Chem, 2014).

What is called CC50 is the concentration giving 50% cytotoxicity. The IC50 is the midpoint of a concentration-inhibition curve. Read a high IC50 as a need for much substance.

Data set [1] can be described thus: Cytotoxicity against macrophage (unknown origin) assessed as reduction in cell viability after 24 hrs by MTT assay. Format: cell-based. To be noted: macrophages (unknown origin). An outline of the steps: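 Macrophages plated at 5×10⁵ cells per well with a range of compound concentrations and incubated 24 h at 37 °C, 5% CO₂. MTT (4 mg/mL stock) added for the final 4 h, plate centrifuged, supernatant removed, DMSO added, absorbance read at 570 nm. Triplicate wells per concentration, assay repeated three times; CC50 (50% viability reduction) given as mean ± SD.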
Background: Tetrazolium assays rely on reduction of a dye to a coloured formazan, in cell work by metabolically active cells.

A short description of another data set: cells. Conditions: Homo sapiens, Cancer cell lines, 48 h.

Structures are written as SMILES.

In the case of `COc1ccccc1/C=C/C(=O)NNC(=O)c1ccc2c(c1)OCCO2`, in data set [1], the half-maximal cytotoxic concentration (CC50) at 24 h was 312 µM. The same compound returned a concentration for half-maximal inhibition (IC50) in “cells” of 8.06 µM.
In the case of `O=C(/C=C/c1cccc(Br)c1)NNC(=O)c1ccc2c(c1)OCCO2`, the CC50 at 24 h in data set [1] was found to be 351 µM. In “cells”, it took 3.33 µM to reach half-maximal inhibition (IC50).
The corresponding values for `O=C(/C=C/c1cccc(F)c1)NNC(=O)c1ccc2c(c1)OCCO2` are 221 µM and 4.11 µM.
Regarding `O=C(/C=C/c1ccccc1F)NNC(=O)c1ccc2c(c1)OCCO2`, the CC50 at 24 h in data set [1] stood at 302 µM. For the same compound, the concentration for half-maximal inhibition (IC50) in “cells” was determined as 4.51 µM.
As to `O=C(/C=C/c1ccc(Br)cc1)NNC(=O)c1ccc2c(c1)OCCO2`, the half-maximal cytotoxic concentration (CC50) at 24 h in data set [1] was found to be 259 µM. In addition, the midpoint of inhibition in the data set “cells”, the IC50, lay at 2.33 µM.
For `O=C(/C=C/c1ccc(F)cc1)NNC(=O)c1ccc2c(c1)OCCO2` the same measures were 319 µM and 0.99 µM.
As for `O=C(/C=C/c1cccc([N+](=O)[O-])c1)NNC(=O)c1ccc2c(c1)OCCO2`, the CC50 at 24 h in data set [1] was found to be 323 µM. In addition, the IC50 in “cells” was 1.56 µM.
The corresponding values for `O=C(/C=C/c1ccccc1Cl)NNC(=O)c1ccc2c(c1)OCCO2` are 285 µM and 4.88 µM.
The corresponding values for `O=C(/C=C/c1cccc(Cl)c1)NNC(=O)c1ccc2c(c1)OCCO2` are 391 µM and 3.56 µM.
For `Cc1cccc(/C=C/C(=O)NNC(=O)c2ccc3c(c2)OCCO3)c1` the same measures were 281 µM and 2.89 µM.
`Cc1ccccc1/C=C/C(=O)NNC(=O)c1ccc2c(c1)OCCO2`: in data set [1], the CC50 at 24 h stood at 268 µM. Also, the IC50 in “cells” is 7.71 µM.
With `O=C(/C=C/c1ccc(Cl)cc1)NNC(=O)c1ccc2c(c1)OCCO2`, the CC50 at 24 h in data set [1] is 309 µM. Besides, 1.13 µM corresponded to half-maximal inhibition in the data set “cells” (IC50).
For `O=C(/C=C/c1ccc([N+](=O)[O-])cc1)NNC(=O)c1ccc2c(c1)OCCO2` the same measures were 295 µM and 0.61 µM.
As to `COc1ccc(/C=C/C(=O)NNC(=O)c2ccc3c(c2)OCCO3)cc1`, in data set [1], the CC50 at 24 h was 319 µM. In the data set “cells”, this compound came in with an IC50 of 0.93 µM.
For `COc1cccc(/C=C/C(=O)NNC(=O)c2ccc3c(c2)OCCO3)c1` the same measures were 398 µM and 0.17 µM.
For `O=C(/C=C/c1ccccc1)NNC(=O)c1ccc2c(c1)OCCO2` the same measures were 312 µM and 0.55 µM.
The corresponding values for `Cc1ccc(/C=C/C(=O)NNC(=O)c2ccc3c(c2)OCCO3)cc1` are 332 µM and 1.05 µM.
As to `O=C(/C=C/c1ccccc1Br)NNC(=O)c1ccc2c(c1)OCCO2`, the CC50 at 24 h in data set [1] was determined as 315 µM. The compound also registered an IC50 in the data set “cells” of 2.11 µM.
Turning to `O=C(/C=C/c1ccccc1[N+](=O)[O-])NNC(=O)c1ccc2c(c1)OCCO2`, the 50% cytotoxic concentration (CC50) at 24 h in data set [1] worked out at 257 µM. In the data set “cells”, this compound had an IC50 of 0.89 µM.
